Source: PMC3580853 (Bioorganic & medicinal chemistry letters, 2012)

Key:
[1] = test system: HIV-1; conditions: MT-2 cell culture
[2] = assay type: physicochemical; conditions: reaction at 37°C, gel apparatus up to 55°C
Procedure, shortened: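 Stability inferred from a single-turnover incorporation time course using HIV-1 RT (250 nM) and D23/D36 primer/template (50 nM). The test triphosphate (150 μM) and a dTTP reference (100 μM) were run in parallel at 37°C and sampled at 0, 30 s, 5, 10, 30 and 60 min. Products were resolved on denaturing acrylamide gel (apparatus up to 55°C), comparing band mobility.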

| Stability (in words) [2] | Compound | Antiviral activity in cell culture (in words) [1] |
| --- | --- | --- |
|  | CC(C)=CCN1Cc2c(OCCOCCOCCOCCOC(=O)CCc3cn([C@H]4C=C[C@@H](CO)O4)c(=O)[nH]c3=O)ccc3[nH]c(=S)n(c23)C[C@@H]1C [Compound 16a] | most inhibitory |
| increased compound stability | Cc1cc(C#CCOCCOCCOCCOCCOCC#Cc2cn([C@H]3C=C[C@@H](COP(=O)(O)OP(=O)(O)OP(=O)(O)O)O3)c(=O)[nH]c2=O)cc(C)c1Oc1ccnc(Nc2ccc(C#N)cc2)n1 [d4TTP-4PEG-TMC] |  |
